Results on 2 compounds are retold here after publication PMC5846678 (Bioorganic & medicinal chemistry letters, 2017).

The conditions of series [1]: pharmacokinetic analysis, DIPG mice models; cited from earlier work.
The subject of series [2] is IGF1R/IR. As to the kind of experiment: biodistribution in rats 120 min post injection. The series is classed as in vivo, Sprague-Dawley rats.
The subject of series [3] is IGF1R/IR. As to the kind of experiment: microPET imaging in mice. It counts as in vivo, C57BL/6 mice. The essentials: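 Male C57BL/6 mice (N = 2) under anaesthesia on an Inveon microPET. The 18F-labelled test compound was formulated in 5% ethanol/normal saline and sterile-filtered. 0.2 ± 0.05 mCi was given via tail vein at the start of acquisition. A 68Ge transmission scan was used for attenuation correction. List-mode data were collected for 60 min, Fourier-rebinned, reconstructed by filtered back-projection and expressed as nCi/cc. Images were summed 0–10 and 0–60 min. ROI time-activity curves were drawn for brain, heart, muscle and thalamus.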

Series [4] relates to IGF1R/IR. As to the kind of experiment: microPET imaging in rats. The series is classed as in vivo, Sprague-Dawley rats. The conditions noted are these: time frames 1-10 min and 81-90 min, tail vein injection. The essentials:
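Anaesthetised male Sprague-Dawley rats (N = 2) were imaged on an Inveon microPET after tail-vein injection of 0.2 ± 0.05 mCi 18F-labelled test compound in 5% ethanol/normal saline, with acquisition starting at injection. A 68Ge transmission scan provided attenuation correction. List-mode data were collected for 90 min, Fourier-rebinned, reconstructed by filtered back-projection and expressed as nCi/cc. Coronal images were summed 0–10 and 81–90 min. ROI time-activity curves covered heart, muscles and brain.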

For another series, the system named is IGF1R. The following applies: autoradiography; cited from earlier work.

Take `C[C@@]1(C(=O)Nc2ccc(F)nc2)CCCN1c1nc(Nc2cc(C3CC3)n[nH]2)c2cccn2n1` [BMS-754807]: the “concentration in tumor tissue” value in series [1] is “low concentration”.
Regarding `C[C@@]1(C(=O)Nc2ccc([18F])nc2)CCCN1c1nc(Nc2cc(C3CC3)[nH]n2)c2cccn2n1` [[^18F]BMS-754807], in the series on IGF1R/IR [2], the binding in lung result is “negligible binding”, the binding in spleen result was “negligible binding”, the binding in stomach result is listed as “low binding” and the “bone uptake ([18F]defluorination)” value is reported as “no bone uptake”. In the series on IGF1R/IR [2], the radioactivity in brain result was “low levels of radioactivity”, the uptake in heart result is given as “significant uptake”, the “uptake in large intestine” value is recorded as “moderate uptake” and the uptake in liver result is given as “moderate uptake”. In addition, in the series with IGF1R/IR [2], the uptake in pancreas entry is reported as “significant uptake” and the “uptake in small intestine” value is “unusually higher uptake”. Moreover, in the series on IGF1R/IR [3] (microPET), the “brain activity of the radiotracer” value is given as “no noticeable brain activity”, the uptake in heart entry is listed as “High uptake” and the uptake in muscles entry is “High uptake”. Besides, the “time of peak brain level of activity post-injection” value in the series with IGF1R/IR [3] (microPET time activity curves) was “less than 1 min”. In the series on IGF1R/IR [4], the “radioligand accumulation in brain” value is reported as “negligible”. Besides, the “binding in grade IV glioblastoma (GBM) in comparison to control brain tissues” value with IGF1R is reported as 5.25 times.
